30 compounds from ChEMBL document CHEMBL1142933, “Rational design of novel, potent small molecule pan-selectin antagonists” (J Med Chem, 2007) can be followed below.

One experiment addresses T1, P-selectin (Homo sapiens, UniProt P16109).
T1 sequence (P16109 whole entry): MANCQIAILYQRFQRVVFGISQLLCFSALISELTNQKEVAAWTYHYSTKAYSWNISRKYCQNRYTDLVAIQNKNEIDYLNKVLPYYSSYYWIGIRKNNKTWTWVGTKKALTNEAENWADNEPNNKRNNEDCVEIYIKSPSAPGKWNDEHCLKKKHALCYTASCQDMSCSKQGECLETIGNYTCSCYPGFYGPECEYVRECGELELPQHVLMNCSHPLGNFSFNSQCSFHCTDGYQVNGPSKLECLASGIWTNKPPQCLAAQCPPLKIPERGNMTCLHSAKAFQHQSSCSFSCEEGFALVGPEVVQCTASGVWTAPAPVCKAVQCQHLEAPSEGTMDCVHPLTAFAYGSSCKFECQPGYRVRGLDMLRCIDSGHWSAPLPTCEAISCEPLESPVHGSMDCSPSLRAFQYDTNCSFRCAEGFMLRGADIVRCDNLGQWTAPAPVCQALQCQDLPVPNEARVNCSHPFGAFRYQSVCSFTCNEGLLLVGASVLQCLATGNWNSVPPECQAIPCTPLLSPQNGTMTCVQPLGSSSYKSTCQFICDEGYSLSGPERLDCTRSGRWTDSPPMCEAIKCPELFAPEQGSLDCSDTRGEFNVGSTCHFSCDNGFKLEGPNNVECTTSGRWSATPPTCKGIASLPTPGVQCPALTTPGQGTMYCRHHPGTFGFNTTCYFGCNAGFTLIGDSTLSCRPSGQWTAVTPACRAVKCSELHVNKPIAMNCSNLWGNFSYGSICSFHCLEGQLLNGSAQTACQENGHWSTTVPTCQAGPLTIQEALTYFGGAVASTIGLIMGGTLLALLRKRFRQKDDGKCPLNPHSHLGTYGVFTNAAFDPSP
Kind of experiment: Inhibition of human P-selectin after 2 hrs. Put shortly: (§1)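 Biotinylated sLeX-tyrosine sulfate polyacrylamide complexed with streptavidin-peroxidase added with compound at varying concentrations (HEPES pH 7.4, 1 mM CaCl2, 1% DMSO), 2 h 37 °C. TMB read-out, OD 450 vs 620 nm.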

For the next experiment, the target named is T2, L-selectin (Homo sapiens, UniProt P14151).
T2 sequence (P14151 whole entry): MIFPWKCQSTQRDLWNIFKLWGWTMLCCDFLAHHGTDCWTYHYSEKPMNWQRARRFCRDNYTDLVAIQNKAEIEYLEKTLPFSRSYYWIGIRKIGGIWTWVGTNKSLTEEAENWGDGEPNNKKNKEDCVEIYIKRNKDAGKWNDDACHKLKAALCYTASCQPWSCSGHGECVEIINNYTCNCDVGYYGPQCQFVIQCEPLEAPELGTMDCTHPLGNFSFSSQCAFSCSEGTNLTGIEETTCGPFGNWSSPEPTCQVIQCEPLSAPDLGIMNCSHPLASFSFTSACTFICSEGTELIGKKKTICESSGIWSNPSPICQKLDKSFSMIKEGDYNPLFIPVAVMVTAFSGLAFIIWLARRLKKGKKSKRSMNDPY
Kind of experiment: Inhibition of human L-selectin after 2 hrs. The essentials:
as §1

The target in another experiment is T3, E-selectin (Homo sapiens, UniProt P16581).
T3 sequence (P16581 whole entry): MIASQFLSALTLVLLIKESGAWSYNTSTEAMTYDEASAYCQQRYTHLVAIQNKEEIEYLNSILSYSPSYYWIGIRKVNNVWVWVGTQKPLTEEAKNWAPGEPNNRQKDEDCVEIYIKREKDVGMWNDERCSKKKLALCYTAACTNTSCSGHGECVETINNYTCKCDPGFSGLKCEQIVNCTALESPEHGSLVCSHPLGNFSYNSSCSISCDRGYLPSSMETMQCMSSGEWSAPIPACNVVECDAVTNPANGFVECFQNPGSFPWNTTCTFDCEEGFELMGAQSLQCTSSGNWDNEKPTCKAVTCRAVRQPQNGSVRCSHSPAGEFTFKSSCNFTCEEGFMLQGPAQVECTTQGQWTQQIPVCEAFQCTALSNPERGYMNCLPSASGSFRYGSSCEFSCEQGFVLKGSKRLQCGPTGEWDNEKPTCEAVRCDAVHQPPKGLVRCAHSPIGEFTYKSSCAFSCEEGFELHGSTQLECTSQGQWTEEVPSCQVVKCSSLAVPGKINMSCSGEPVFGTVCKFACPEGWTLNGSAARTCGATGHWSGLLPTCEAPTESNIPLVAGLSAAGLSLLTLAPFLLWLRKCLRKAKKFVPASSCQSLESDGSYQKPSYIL
The experiment is described as follows: Inhibition of human E-selectin after 2 hrs. Put shortly: as §1

Experiment [1] deals with HL-60. The experiment is described as follows: Inhibition of attachment of HL60 cells to E-selectin at 109 uM after 5 mins. In kind it is functional. As to conditions: Homo sapiens, HL-60, 5 min. The essentials: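 Dishes coated with E- or P-selectin/Fc chimera, blocked with BSA, mounted in a parallel flow chamber run recirculating; HL-60 cells at 2.4 million/mL final. Cells attached after 5 min continuous flow at calculated shear 1 dyn/cm², with 109 µM compound or DMSO vehicle, counted in five low power fields. Mean inhibition as % of vehicle control from mean cells/field of at least two independent experiments.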

The subject of experiment [2] is HL-60. Kind of experiment: Inhibition of attachment of HL60 cells to P-selectin at 109 uM after 5 mins. In kind it is functional. The following applies: Homo sapiens, HL-60, 5 min. The essentials:
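Dishes coated with E- or P-selectin/Fc chimera, blocked with BSA, mounted in a parallel flow chamber run recirculating; HL-60 cells at 2.4 million/mL final. Mean inhibition as % of vehicle control from mean cells/field of at least two independent experiments.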

With `O=C(O)c1cc(O)c(O)c(O)c1` [GALLIC ACID], the IC50 on P-selectin is 19.1 µM; on L-selectin it was 27.6 µM; against E-selectin, > 500 µM.

Consider `O=C(O)Cc1ccc(-c2ccccc2NC(=O)CCCc2ccc(O)c(O)c2O)s1`, for which the IC50 against P-selectin was 24.8 µM; at L-selectin, 41.7 µM; on E-selectin it was > 500 µM. The inhibition at 109 µM amounted to 26% in the experiment with HL-60 [1] and 47% in the experiment on HL-60 [2].

Take `O=C(Nc1ccccc1-c1ccc(C(=O)O)s1)c1cccc(-c2ccc(O)c(O)c2O)c1`: the IC50 at P-selectin was 1.2 µM; on L-selectin, 1.6 µM; at E-selectin, 61.4 µM. In addition, the values for the inhibition at 109 µM in the experiment on HL-60 [1] and in the experiment with HL-60 [2] were 53% and 98%, respectively.

As for `O=C(O)Cc1cccc(-c2ccccc2OC(=O)c2cc(O)c(O)c(O)c2)c1`, the 50% inhibitory concentration (IC50) was 0.87 µM against P-selectin, 1.5 µM at L-selectin and > 500 µM on E-selectin. The results for the inhibition at 109 µM with HL-60 [1] and in the experiment with HL-60 [2] were 16% and 35%, respectively.

For the compound `Cc1ccc(C(=O)O)cc1NC(=O)Cc1cc(O)c(O)c(O)c1`, the values for the half-inhibitory concentration (IC50) on P-selectin, at L-selectin and on E-selectin were 42.8 µM, 64.5 µM and > 500 µM, respectively. For the same compound, the values for the inhibition at 109 µM in the experiment with HL-60 [1] and in the experiment with HL-60 [2] were 22% and 24%, respectively.

`O=C(O)Cc1ccc(-c2ccccc2NC(=O)c2ccccc2-c2cc(O)c(O)c(O)c2)s1`: the IC50 against P-selectin is 212 µM; against L-selectin, 244 µM; on E-selectin, 114 µM. In the experiment on HL-60 [2], the inhibition at 109 µM amounted to 25%.

Regarding `O=C(O)Cc1ccc(-c2ccccc2NC(=O)CCc2cc(O)c(O)c(O)c2)s1`, the values for the IC50 against P-selectin, against L-selectin and at E-selectin were 10.2 µM, 13.6 µM and 41.9 µM, respectively. For the same compound, the inhibition at 109 µM was determined as 35% in the experiment with HL-60 [1] and 11% in the experiment on HL-60 [2].

`O=C(O)Cc1ccc(-c2ccccc2NC(=O)CCCc2cc(O)c(O)c(O)c2)s1`: the IC50 at P-selectin turned out to be 53.9 µM; against L-selectin it was 105 µM; against E-selectin it was 52.4 µM.

Take `Cc1cc(O)c(O)c(O)c1`: the results for the IC50 at P-selectin, at L-selectin and at E-selectin were 31.8 µM, 38.5 µM and 31.7 µM, respectively.

As to `O=C(O)Cc1ccc(-c2ccccc2NC(=O)Cc2cc(O)c(O)c(O)c2)s1`, the IC50 turned out to be 2.4 µM on P-selectin, 3.1 µM at L-selectin and 3.3 µM against E-selectin. Moreover, the results for the inhibition at 109 µM with HL-60 [1] and with HL-60 [2] were 35% and 11%, respectively.

As to `O=C(O)Cc1cccc(-c2ccccc2NC(=O)Cc2cc(O)c(O)c(O)c2)c1`, the inhibition at 109 µM in the experiment on HL-60 [1] was determined as 18%; in the experiment on HL-60 [2] it was 22%.

With `O=C(O)Cc1cccc(NC(=O)CCc2cc(O)c(O)c(O)c2)c1`, the inhibition at 109 µM with HL-60 [1] came out at 19%.

Regarding `O=C(CCc1cc(O)c(O)c(O)c1)N[C@H]1CC[C@H](C(=O)O)CC1`, the IC50 came out at 3.4 µM on P-selectin, 5.7 µM at L-selectin and 3.1 µM on E-selectin.

With `O=C(Cc1cc(O)c(O)c(O)c1)NCc1ccc(C(=O)O)cc1`, the inhibition at 109 µM with HL-60 [1] amounted to 16%; in the experiment with HL-60 [2], 20%.

In the case of `O=C(O)Cc1ccc(-c2ccc(NC(=O)c3cccc(-c4ccc(O)c(O)c4O)c3)cc2)s1`, the IC50 against P-selectin was 0.57 µM; against L-selectin it was 0.79 µM; against E-selectin it was 9.7 µM. In addition, the inhibition at 109 µM in the experiment with HL-60 [1] is 47%; with HL-60 [2], 83%.

For the compound `CC(=O)N[C@H]1[C@H]([C@H](O)[C@H](O)CO)O[C@@](O[C@H]2[C@@H](O)[C@@H](CO)O[C@@H](O[C@@H]([C@H](O[C@@H]3O[C@@H](C)[C@@H](O)[C@@H](O)[C@@H]3O)[C@H](C=O)NC(C)=O)[C@H](O)CO)[C@@H]2O)(C(=O)O)C[C@@H]1O` [SIALYL LEWIS X], the IC50 against P-selectin is > 4000 µM; against L-selectin it was > 4000 µM; against E-selectin it was 134 µM. Also, in the experiment with HL-60 [1], 109 µM produced 32% inhibition.

Regarding `Cc1c(NC(=O)Cc2cc(O)c(O)c(O)c2)cccc1C(=O)O`, the IC50 on P-selectin and on L-selectin was > 500 µM throughout. In addition, in the experiment with HL-60 [1], the inhibition at 109 µM turned out to be 19%.

In the case of `O=C(O)Cc1ccc(-c2ccccc2NC(=O)c2cccc(-c3ccc(O)c(O)c3O)c2)s1`, the inhibition at 109 µM worked out at 61% with HL-60 [1] and 55% in the experiment with HL-60 [2].

In the experiment with HL-60 [1], `O=C(O)Cc1ccc(-c2ccccc2NC(=O)Cc2ccc(O)c(O)c2O)s1` yielded an inhibition at 109 µM of 26%. At E-selectin, the IC50 is > 500 µM.

For `O=C(O)Cc1ccc(-c2ccccc2NC(=O)CCc2ccc(O)c(O)c2O)s1`, the IC50 is 28.6 µM on P-selectin, 85.8 µM on L-selectin and > 500 µM against E-selectin.

For `O=C(O)c1ccc(O)c(O)c1O`, the IC50 against L-selectin was 15.2 µM; on E-selectin it was > 500 µM.

Take `O=C(CCc1cc(O)c(O)c(O)c1)NCc1ccc(C(=O)O)cc1`: the inhibition at 109 µM in the experiment on HL-60 [1] and in the experiment with HL-60 [2] was 21% in each case.

Regarding `O=C(O)Cc1ccc(-c2ccccc2NC(=O)/C=C/c2ccc(O)c(O)c2O)s1`, the IC50 at P-selectin stood at 3.4 µM; at L-selectin it was 4.3 µM; at E-selectin, 57.2 µM. In the experiment with HL-60 [2], the inhibition at 109 µM was 56%.

Take `O=C(O)Cc1cccc(NC(=O)Cc2cc(O)c(O)c(O)c2)c1`: on L-selectin, the IC50 was > 500 µM. The same compound had an inhibition at 109 µM in the experiment with HL-60 [1] of 27%.

`O=C(O)Cc1cccc(-c2cc(CCCCCCc3ccc(O[C@H]4O[C@H](CO)[C@@H](O)[C@H](O)[C@@H]4O)c(-c4cccc(CC(=O)O)c4)c3)ccc2O[C@H]2O[C@H](CO)[C@@H](O)[C@H](O)[C@@H]2O)c1` [BIMOSIAMOSE]: the IC50 at L-selectin was > 500 µM. For the same compound, the inhibition at 109 µM is 28% with HL-60 [1] and 50% with HL-60 [2].

For the compound `O=C(O)Cc1ccc(-c2ccccc2NC(=O)Cc2cccc(-c3ccc(O)c(O)c3O)c2)s1`, the IC50 against P-selectin was 3.6 µM; on L-selectin, 9.7 µM; on E-selectin, > 500 µM. In the experiment on HL-60 [2], 109 µM produced 58% inhibition.

`O=C(CCc1cc(O)c(O)c(O)c1)Nc1cccc(C(=O)O)c1`: the results for the IC50 against P-selectin, against L-selectin and against E-selectin were 19.6 µM, 46.6 µM and 18.7 µM, respectively.

Turning to `O=C(O)Cc1cccc(-c2ccccc2NC(=O)CCCNC(=O)c2cc(O)c(O)c(O)c2)c1`, the IC50 on P-selectin was 57.2 µM; against L-selectin, 154 µM; on E-selectin it was > 500 µM. Further, in the experiment with HL-60 [1], at 109 µM the inhibition was 29%.

In the case of `O=C(O)Cc1cccc(-c2ccccc2O[C@H]2O[C@H](CO)[C@@H](O)[C@H](O)[C@@H]2O)c1`, the IC50 at P-selectin, against L-selectin and at E-selectin was > 500 µM in each case. For the same compound, the inhibition at 109 µM in the experiment on HL-60 [1] stood at 34%.

In the case of `Cc1ccc(C(=O)O)cc1NC(=O)CCc1cc(O)c(O)c(O)c1`, the IC50 on P-selectin was 2.9 µM; against L-selectin, 4.2 µM.

By IC50 is commonly meant the midpoint of a concentration-inhibition curve. A higher IC50 goes with a need for much substance. The term inhibition denotes the change of the read-out against control, counted positive when it falls.
